Results from paper PMC4629212 (Acta Pharmaceutica Sinica. B, 2015).

Experiments:
[1] = system: HepG-2 cells; assay: MTT assay of HepG-2 cell viability; type: cell-based, human; conditions: for Inhibition ratios for HepG-2 cell viability: 10 μmol/L compound, 48 h, mean of three independent experiments; for Effect on HepG-2 cell viability (in words): 10 μmol/L
Summary of the method: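 HepG-2 cells were kept at 37 °C under 5% CO2 and seeded at 5×10^3 cells/well. After 12 h, test compound was added at 10 µmol/L for 48 h. Viability was read by MTT conversion to purple formazan, and the inhibition rate was calculated against untreated cells set as 100%.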

[2] = biological target: T1, AChE (Electrophorus electricus, UniProt O42275); assay: biochemical; design: species or system Electric Eel; conditions: for inhibition at 50 µM: 0.25 h, read-out: Inhibition ratios for AChE
T1 sequence (O42275 24-633): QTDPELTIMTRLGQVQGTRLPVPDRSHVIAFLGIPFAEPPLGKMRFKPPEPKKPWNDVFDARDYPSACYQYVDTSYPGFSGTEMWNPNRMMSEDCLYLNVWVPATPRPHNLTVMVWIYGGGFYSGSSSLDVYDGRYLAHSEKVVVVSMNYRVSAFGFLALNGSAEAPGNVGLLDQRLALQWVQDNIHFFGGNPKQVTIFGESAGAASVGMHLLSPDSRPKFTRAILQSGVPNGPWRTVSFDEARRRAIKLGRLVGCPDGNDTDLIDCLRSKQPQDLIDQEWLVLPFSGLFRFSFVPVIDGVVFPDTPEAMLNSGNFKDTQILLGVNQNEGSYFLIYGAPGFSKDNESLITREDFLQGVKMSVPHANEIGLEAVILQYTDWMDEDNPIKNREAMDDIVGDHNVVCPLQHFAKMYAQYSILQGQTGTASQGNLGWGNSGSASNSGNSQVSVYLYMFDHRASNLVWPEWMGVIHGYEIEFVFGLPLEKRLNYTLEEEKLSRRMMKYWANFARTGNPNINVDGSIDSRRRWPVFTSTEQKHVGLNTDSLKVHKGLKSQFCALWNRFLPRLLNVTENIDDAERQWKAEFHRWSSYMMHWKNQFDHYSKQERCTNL

[3] = biological target: BChE (Equus caballus, UniProt P81908); assay: BChE inhibition, modified Ellman method; type: biochemical, equine; conditions: for inhibition at 50 µM: 0.25 h, read-out: Inhibition ratios for BChE
Chain of BChE (P81908 whole entry): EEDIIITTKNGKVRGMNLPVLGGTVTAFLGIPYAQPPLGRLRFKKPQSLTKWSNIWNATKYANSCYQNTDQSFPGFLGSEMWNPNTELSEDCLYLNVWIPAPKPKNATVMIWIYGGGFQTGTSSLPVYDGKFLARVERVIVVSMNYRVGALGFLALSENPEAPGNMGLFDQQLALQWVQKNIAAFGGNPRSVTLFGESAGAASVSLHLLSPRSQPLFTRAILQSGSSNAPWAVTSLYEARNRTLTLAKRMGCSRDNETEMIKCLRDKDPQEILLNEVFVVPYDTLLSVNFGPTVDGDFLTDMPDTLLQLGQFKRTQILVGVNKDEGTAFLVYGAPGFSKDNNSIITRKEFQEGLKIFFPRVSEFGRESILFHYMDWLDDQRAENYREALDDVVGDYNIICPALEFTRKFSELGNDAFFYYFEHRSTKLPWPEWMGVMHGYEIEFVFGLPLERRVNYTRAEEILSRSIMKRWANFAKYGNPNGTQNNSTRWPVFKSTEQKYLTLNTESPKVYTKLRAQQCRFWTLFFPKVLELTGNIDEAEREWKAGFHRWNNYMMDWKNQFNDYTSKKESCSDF

[4] = biological target: T1, AChE; assay: Kinetic characterization of AChE inhibition; type: biochemical, Electric Eel; conditions: Lineweaver–Burk plots
Summary of the method: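 Acetylthiocholine hydrolysis by AChE was measured at six substrate concentrations in 0.1 mol/L KH2PO4/K2HPO4 buffer, pH 8.0, with DTNB. Test compound was pre-incubated with the enzyme for 15 min at 37 °C before substrate was added. Absorbance was read at 412 nm, and a parallel no-inhibitor control was run.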

[5] = Metal-chelating study by UV-Vis spectrometry; type: physicochemical
Summary of the method: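 Test compound (20 μmol/L final) was incubated in water for 30 min at room temperature, alone or with CuSO4, FeCl3 or ZnCl2 (each 20 μmol/L final). UV-Vis absorption spectra were then recorded from 200 to 500 nm.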

SMILES	Inhibition ratios for HepG-2 cell viability [1] [%]	inhibition at 50 µM [2] [%]	inhibition at 50 µM [3] [%]	IC50 [2] [µM]	IC50 [3] [µM]	further results
CCCCNC(=O)COc1cc(O)c2c(=O)c(-c3ccc(O)cc3)coc2c1 [Compound 4a, N-butyl-2-(5-hydroxy-3-(4-hydroxyphenyl)-4-oxo-4H-chromen-7-yloxy)acetamide]	6.40	7.88 ± 3.58	1.19 ± 0.59	–	–	–
CN(C)CCNC(=O)COc1cc(O)c2c(=O)c(-c3ccc(O)cc3)coc2c1.Cl [Compound 4b, N-(2-(dimethylamino)ethyl)-2-(5-hydroxy-3-(4-hydroxyphenyl)-4-oxo-4H-chromen-7-yloxy)acetamide hydrochloride]	1.53	90.4 ± 1.23	26.1 ± 2.52	2.75 ± 0.28	> 50	Effect on HepG-2 cell viability (in words) [1]: no obvious effect on cell viability; Inhibition type of AChE [4]: mixed-type inhibition; Metal-chelating ability (overall) [5]: potent metal-chelating ability; Chelation of Cu^2+ (UV-Vis spectrum change) ([5]; 20 μmol/L compound, 20 μmol/L Cu^2+, in water): poor chelating ability
Cl.NCCCNC(=O)COc1cc(O)c2c(=O)c(-c3ccc(O)cc3)coc2c1 [Compound 4c, N-(3-aminopropyl)-2-(5-hydroxy-3-(4-hydroxyphenyl)-4-oxo-4H-chromen-7-yloxy)acetamide hydrochloride]	14.57	37 ± 2.07	13.8 ± 1.05	–	–	–
Cl.NCCCCNC(=O)COc1cc(O)c2c(=O)c(-c3ccc(O)cc3)coc2c1 [Compound 4d, N-(4-aminobutyl)-2-(5-hydroxy-3-(4-hydroxyphenyl)-4-oxo-4H-chromen-7-yloxy)acetamide hydrochloride]	1.17	34.5 ± 2.76	9.02 ± 0.23	–	–	–
Cl.O=C(COc1cc(O)c2c(=O)c(-c3ccc(O)cc3)coc2c1)NCCCCN1CCNCC1 [Compound 4e, 2-(5-hydroxy-3-(4-hydroxyphenyl)-4-oxo-4H-chromen-7-yloxy)-N-(4-(piperazin-1-yl)butyl)acetamide hydrochloride]	8.51	19.3 ± 1.87	11.7 ± 0.82	–	–	–
Cl.NCCCNCCCNC(=O)COc1cc(O)c2c(=O)c(-c3ccc(O)cc3)coc2c1 [Compound 4f, N-(3-(3-aminopropylamino)propyl)-2-(5-hydroxy-3-(4-hydroxyphenyl)-4-oxo-4H-chromen-7-yloxy)acetamide hydrochloride]	11.74	10.2 ± 0.44	9.52 ± 1.48	–	–	–
Cl.NCCCNCCCCNC(=O)COc1cc(O)c2c(=O)c(-c3ccc(O)cc3)coc2c1 [Compound 4g, N-(4-(3-aminopropylamino)butyl)-2-(5-hydroxy-3-(4-hydroxyphenyl)-4-oxo-4H-chromen-7-yloxy)acetamide hydrochloride]	16.72	16.5 ± 1.36	17.9 ± 2.83	–	–	–
Cl.NCCCCNCCCCNC(=O)COc1cc(O)c2c(=O)c(-c3ccc(O)cc3)coc2c1 [Compound 4h, N-(4-(4-aminobutylamino)butyl)-2-(5-hydroxy-3-(4-hydroxyphenyl)-4-oxo-4H-chromen-7-yloxy)acetamide hydrochloride]	16.30	51 ± 0.55	39.2	46.6 ± 3.87	> 50	Effect on HepG-2 cell viability (in words) [1]: no obvious effect on cell viability; Inhibition ratios for BChE ([3]; 50 μmol/L compound, mean±SEM of two experiments, BChE from equine serum): 39.20±5.64%
O=c1c(-c2ccc(O)cc2)coc2cc(O)cc(O)c12 [Genistein, reference compound]	–	–	–	> 100	> 100	inhibition at 100 µM ([2]; read-out: Inhibition of AChE activity): < 50%
Nc1c2c(nc3ccccc13)CCCC2 [Tacrine, reference compound]	57.35	–	–	–	–	–
